Compound activity: PubChem, several laboratories
This is a sample that favours compounds with a hit; in the whole collection about 2.3% have one here.
T cell HTS: T cell immune modulation candidate. 2C CD8+ T cell-vesicle binding, flow cytometry; stronger effect = lower value. response (vesicle binding), % at 7 µM. hit rate 0.068% among 330,000. AID 2052;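 active means response, share of CD8 T cells binding vesicles, and their 90th percentile fluorescence all below set limits, cut at about 80% in these data, passing the limit was not always enough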;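 further: values below 100% mean blocked vesicle binding to the CD8+ T cells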
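incubation = binding step 1.5 h, 37 °C, antibody labelling 20 min, ice | test system = 2C mouse CD8+ T cells | read-out basis = percent CD8+ FL2 mean versus row control | controls = Peptide-free naked vesicles (low) and QL9 vesicles with 0.7% DMSO vehicle (high) | detection = flow cytometry of vesicle-bound cells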
DSG3 Ab inh: human desmoglein-3 autoantibody binding inhibition. P32926. DSG3-coupled beads, scFv-anti-DSG3-GFP binding, flow cytometry; stronger effect = lower value. binding (percent of control), % at 10 µM. hit rate 0.48% among 310,000. AID 588358;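 active means binding more than 3 SD below its plate's average and above zero; inconclusive means below that plate limit but binding exactly zero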;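 further: hits lower antibody fragment binding to DSG3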
Target sequence (P32926 whole entry, looked up, the tested form may be a part): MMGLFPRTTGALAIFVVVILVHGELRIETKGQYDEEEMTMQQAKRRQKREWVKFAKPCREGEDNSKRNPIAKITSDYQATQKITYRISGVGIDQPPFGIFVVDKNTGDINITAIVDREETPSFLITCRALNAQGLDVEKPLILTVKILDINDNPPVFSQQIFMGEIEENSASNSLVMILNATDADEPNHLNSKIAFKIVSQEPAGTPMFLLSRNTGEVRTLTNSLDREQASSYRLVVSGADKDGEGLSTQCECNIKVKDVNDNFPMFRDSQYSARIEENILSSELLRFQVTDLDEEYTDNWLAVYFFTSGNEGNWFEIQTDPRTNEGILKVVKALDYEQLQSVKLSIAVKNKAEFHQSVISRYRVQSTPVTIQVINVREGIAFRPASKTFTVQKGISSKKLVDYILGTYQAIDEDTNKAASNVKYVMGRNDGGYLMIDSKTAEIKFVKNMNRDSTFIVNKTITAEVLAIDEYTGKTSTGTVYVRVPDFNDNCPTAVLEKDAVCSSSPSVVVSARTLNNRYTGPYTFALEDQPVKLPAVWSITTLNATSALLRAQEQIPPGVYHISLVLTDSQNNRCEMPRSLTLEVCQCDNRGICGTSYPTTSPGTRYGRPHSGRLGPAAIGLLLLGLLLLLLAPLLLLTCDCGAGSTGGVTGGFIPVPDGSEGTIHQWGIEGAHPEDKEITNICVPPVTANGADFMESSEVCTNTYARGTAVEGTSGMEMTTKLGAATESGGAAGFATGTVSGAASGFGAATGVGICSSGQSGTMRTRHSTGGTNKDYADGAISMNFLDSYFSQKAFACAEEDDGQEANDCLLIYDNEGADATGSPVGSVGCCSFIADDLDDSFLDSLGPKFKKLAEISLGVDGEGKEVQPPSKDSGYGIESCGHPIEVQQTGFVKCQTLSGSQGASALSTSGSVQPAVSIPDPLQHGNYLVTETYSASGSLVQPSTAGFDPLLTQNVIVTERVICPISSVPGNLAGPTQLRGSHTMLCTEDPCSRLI
MCL1 BIM primary: disrupts human MCL1 binding to BIM-BH3 peptide; GST-MCL1 / FITC-Bim-BH3 fluorescence polarization; inhibition, % at 10.9 µM; Q07820; hit rate 0.68% among 320,000;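 active means inhibition above the mean inhibition of all tested compounds plus 3 SD, set per campaign, cut at about 40% in these data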;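 further: 0% = DMSO wells and 100% = unlabeled Bim-BH3 peptide control; higher means more loss of mP so more displacement of Bim peptide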
Mcl-1 Bim block: inhibitors of Bim-Mcl-1 interaction, human; Q07820; AID 1009; inhibition, % at 10 µM; hit rate 0.1% among 190,000; Bead-based flow cytometry, Bim peptide-Mcl-1 binding; in the data active means inhibition above about 40%;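 further: 0% = no compound tracer wells and 100% = peptide blocker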
Mcl1-Noxa inh: Mcl-1/Noxa interaction inhibition. Q07820. TR-FRET Mcl-1/Noxa peptide binding, 2 h. inhibition, % at 21.7 µM. hit rate 1.5% among 220,000. AID 1022;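 active means compounds that cut the protein-peptide binding signal by more than 50% relative to plate controls in a single-dose test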;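 further: His-tagged Mcl-1 with rhodamine Noxa BH3 peptide and terbium anti-His antibody; 0% = Mcl-1 plus Noxa peptide wells and 100% = peptide-only wells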
Mcl1-Bid inh: Mcl-1/Bid interaction inhibition | TR-FRET Mcl-1/Bid-Dy647 peptide binding, 1536-well | inhibition, % at 21.7 µM | hit rate 0.97% among 220,000 | AID 1021;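 active means compounds that cut the binding signal by more than half at the single screening dose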;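 further: His-tagged Mcl-1 with europium anti-His antibody binding Bid BH3 peptide; 0% = Mcl-1 plus peptide wells and 100% = peptide-only wells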
Active calls of the source: *; i = inactive; ? = inconclusive; / = no result given; + = active, no number.

SMILES	T cell HTS	DSG3 Ab inh	MCL1 BIM primary	Mcl-1 Bim block	Mcl1-Noxa inh	Mcl1-Bid inh
Cn1cc(CN2CCC(C(=O)N3CCCCC3)CC2)c(-c2ccccc2F)n1	i	32*	5	2	7	-44
COc1ccc(/C=C(\C#N)C(=O)Nc2cc(C)c(Cl)cc2OC)cc1O	87	92	-5	/	71*	10
Cc1ccc(N=Nc2ccc(O)c(/C=N\NC(=O)c3ccc(N)cc3)c2)cc1C	131	84	8	-1	86*	-23
CCN(CC)c1ccc(/C=C2\CCC(/C=C(\C#N)C(=O)Nc3ccccc3F)=C2N2CCOCC2)cc1	/	85	/	9	25	-8
Cc1ccc(S(=O)(=O)N2CCOCC2)cc1C(=O)NCCCN1CCCC1=O	/	100	/	/	/	/
CCN(CC(=O)Nc1ccc(Br)cc1)C(=O)c1nc2nc(C)cc(C)n2n1	i	/	-12	/	/	/
O=C(Nc1ccccc1)OCCOc1ccccc1	411	91	2	-2	5	12
N#C/C(=C(/O)CN1CCN(c2ccccc2F)CC1)c1nc(-c2ccccc2)cs1	240	97	8	46*	11	-8
Cc1ccc(NS(=O)(=O)c2cccc(C(=O)O)c2)cc1S(=O)(=O)N1CCCCC1	64	110	8	12	72*	-40
NNc1nc2c(-c3ccc(Cl)cc3)nnn2c2ccccc12	376	68*	15	-3	68*	12
COc1cc(N2CCCC2)c(OC)cc1/C=C(/C#N)c1cccc(F)c1	274	200	-94	-22	80*	-21
C=C(C)CNC(=S)N=Nc1c(O)[nH]c2ccc([N+](=O)[O-])cc12	626	/	15	2	65*	17
O=C(Nc1ccc([N+](=O)[O-])cc1)C(c1ccccc1)c1ccccc1	/	102	/	/	/	/
COc1ccc2c(c1)Cc1sc(NC(=O)c3ccccc3)nc1-2	189	109	3	1	11	-9
CCN(CC)CC(=O)Nc1cc(N(C)C)nc2ccccc12	402	95	-2	/	48	37
N#Cc1cccc(N=Cc2c(O)ccc3ccccc23)c1	156	132	3	2	55*	-22
CC1(C)OC(=O)N(CCc2ccccc2)C1(C)O (stereo not given)	346	103	-4	-1	5	-6
O=c1oc2ccccc2c(Nc2cc3ccccc3cc2O)c1[N+](=O)[O-]	300	99	7	-5	53*	-23
O=C(c1ccco1)N1CCN(C(c2ccccc2)c2nnnn2Cc2cccs2)CC1 (stereo not given)	354	97	8	0	5	-22
CC(=O)Nc1ccc(/C=C2/Sc3ccccc3C2=O)cc1	207	107	-1	0	72*	-28
COc1cc(/C=C2\SC(=Nc3c(C)n(C)n(-c4ccccc4)c3=O)NC2=O)ccc1O	/	87	/	0	51*	-35
CCc1cc2cc3c(cc2nc1SCC(=O)Nc1cc(C)on1)OCO3	321	87*	-2	1	-48	14
CC(=O)Oc1ccc2c(C)c(CC(=O)N3CCN(C(=O)C4COc5ccccc5O4)CC3)c(=O)oc2c1C (stereo not given)	373	98	0	/	/	/
CCCCN(CC)CCNC(=O)c1cc2c(C)nc3ccccc3c2o1	214	114	9	0	71*	-11
C=CCn1c(SCc2ccc(C#N)cc2)nnc1-c1ccccc1	198	108	-2	-73	-5	-32
SMILES	T cell HTS	DSG3 Ab inh	MCL1 BIM primary	Mcl-1 Bim block	Mcl1-Noxa inh	Mcl1-Bid inh
Brc1ccc(C2=CC(c3cccs3)n3ncnc3N2)cc1 (stereo not given)	337	101	+	-5	-18	-46
COc1cc2cc(CCCOC(=O)c3cccc(Br)c3)oc(=O)c2cc1OC	298	96	4	/	/	/
COc1ccc(Cl)cc1NC(=O)CN(C)C(=O)Cn1cnnn1	452	/	/	/	/	/
CCC(CC)N1CCN(CC2CC=CCC2)CC1 (stereo not given)	563	86	2	-1	31	42
Cc1cccc(C)c1NC(=O)C1c2ccccc2Oc2ccccc21	157	99	-6	-4	17	81*
Cc1ccc(-c2nn(C)c(=O)c3ccccc23)cc1CNC(=O)Cn1nc(-c2ccccc2)c2ccccc2c1=O	/	/	/	-31	-23	77*
COC(=O)c1cc(NC(=O)Cn2c(=O)cnc3ccccc32)cc(C(=O)OC)c1	169	90	1	1	27	62*
CN(C)c1ccnc2sc(C(=O)c3ccc(Br)cc3)c(N)c12	192	103	-5	-2	8	-20
COc1cccc(NC(=O)CN(C)C(=O)c2cccc(S(=O)(=O)N3CC4(C)CC3CC(C)(C)C4)c2)c1 (stereo not given)	144	104	/	/	/	/
CC(NC(=O)c1cc(S(=O)(=O)N2CCOCC2)ccc1N1CCCC1)c1ccc(Cl)c(Cl)c1 (stereo not given)	175	101	-3	/	/	/
O=C(Nc1ccc(F)c(Cl)c1)NC1CC1	292	92	4	-3	2	-11
COc1ccc(C(=O)NCc2nnc(SCC(=O)c3ccccc3)n2C)cc1OC	295	85	-6	/	/	/
CCN(c1ccc(OC)cc1)S(=O)(=O)c1nnc(NC(=O)c2ccc(C)cc2)s1	580	92	-11	/	/	/
COc1cccc2sc(/N=C/N(C)C)nc12	76	114	6	/	26	56*
Cc1ccc2c(cnn2C(=O)CCCC(=O)NCc2ccc(F)cc2)c1	657	104	2	/	/	/
c1nc(C2CCCCC2)cc2cc3c(cc12)OCO3	205	105	/	/	/	/
CNc1nc(Nc2ccc(Br)cc2)nc(N)c1[N+](=O)[O-]	0	51*	1	-6	14	-18
Nc1cc(-c2ccc(Cl)cc2)nn1S(=O)(=O)c1ccccc1	214	25*	-10	1	-3	-6
CCCC(=O)Nc1nnc(-c2cccc(OCC)c2)s1	342	101	5	-2	6	86*
COc1cccc(C(=O)NC23CC4CC(CC(C4)C2)C3)c1	160	97	-4	/	/	/
NS(=O)(=O)c1ccc(NC(=O)c2ccc(-c3ccccc3)cc2)cc1	/	/	/	5	-63	28
COC(=O)c1cc(C(=O)OC)cc(N2C(=O)CC(Sc3nc(C)cc(C)n3)C2=O)c1 (stereo not given)	115	102	5	2	8	-11
C/C(=N\Nc1ccc(S(=O)(=O)Nc2ccccc2)cc1[N+](=O)[O-])c1ccc(N2CCOCC2)cc1	285	76*	-5	1	0	-7
COc1cc(-c2nnc(COC(=O)c3ccc([N+](=O)[O-])o3)o2)cc(OC)c1OC	/	98	/	/	/	/
